Assay results taken from ChEMBL document CHEMBL3046504, “Synthesis and antifungal activity of beta-trifluoroalkyl aminovinyl ketone derivatives” (J Agric Food Chem, 2009).
Calls of active or inactive are those of the source. The calls are words filed in the database; no cut-off is given here.

Experiments:
Alternaria alternata = assay: Antifungal activity against Alternaria alternata assessed as radial growth inhibition at 100 uM; assay type: functional; conditions: read-out: GI
In short: (§1)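 Initial screen on PDA plates (10 mL) amended with 10 or 100 μM compound, added from DMSO stocks (DMSO not exceeding 0.001% v/v) to warm (50 °C) sterile medium before pouring. Radial growth was compared with growth on unamended medium. Error bars are standard deviation.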

Medicago sativa = assay: Phytotoxicity against Medicago sativa (alfalfa) assessed as seed germination; assay type: organism-based; conditions: in vivo
Pythium aphanidermatum = assay: Antifungal activity against Pythium aphanidermatum assessed as radial growth inhibition at 10 to 100 uM; assay type: functional, organism-based; in short: as §1
Botrytis cinerea [1] = assay: Antifungal activity against Botryotinia fuckeliana isolate Bcl16 assessed as radial growth inhibition at 10 to 100 uM; assay type: functional, organism-based; in short: as §1
Botrytis cinerea [2] = assay: Antifungal activity against Botryotinia fuckeliana isolate Bcl16 assessed as radial growth inhibition during advanced test phase at 10 to 50 uM at 22 degC measured after 48 hr; assay type: functional, organism-based
In short: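 B. cinerea isolate BcI16 was grown on PDA amended with compound across 0-50 μM, added from DMSO stock (≤0.001% v/v final) to 50 °C medium. Plates were incubated at 22 °C for 48 h, then radial growth was measured against unamended controls.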

Rhizoctonia solani = assay: Antifungal activity against Rhizoctonia solani assessed as radial growth inhibition at 10 to 100 uM; assay type: functional, organism-based; in short: as §1
Sclerotinia sclerotiorum = assay: Antifungal activity against Sclerotinia sclerotiorum isolate 1980 assessed as radial growth inhibition during advanced test phase at 10 to 50 uM at 17 degC measured after 48 hr; assay type: functional, organism-based
In short: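 S. sclerotiorum isolate 1980 was grown on PDA amended with compound across 0-50 μM, added from DMSO stock (≤0.001% v/v final) to 50 °C medium. Plates were incubated at 17 °C for 48 h, then radial growth was measured against unamended controls.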

Solanum lycopersicum = assay: Phytotoxicity against Solanum lycopersicum (tomato) leaves; assay type: organism-based; conditions: in vivo
Neurospora crassa = assay: Antifungal activity against Neurospora crassa strain 74-OR23-1A assessed as radial growth inhibition at 100 uM; assay type: functional, organism-based; in short: as §1
Penicillium digitatum = assay: Antifungal activity against Penicillium digitatum assessed as radial growth inhibition at 100 uM; assay type: functional; conditions: read-out: GI; in short: as §1

Compound | inhibition of growth at 100 µM (Alternaria alternata) | Activity (Medicago sativa) | growth inhibition (GI) (Pythium aphanidermatum) | growth inhibition (GI) (Botrytis cinerea [1]) | growth inhibition (GI) (Botrytis cinerea [2]) | growth inhibition (GI) (Rhizoctonia solani) | growth inhibition (GI) (Sclerotinia sclerotiorum) | Activity (Solanum lycopersicum) | growth inhibition (GI) (Neurospora crassa) | inhibition of growth at 100 µM (Penicillium digitatum)
CC(=O)c1ccc(O)cc1 [4-HYDROXYACETOPHENONE] | ≤ 50% | Non-toxic | Active | Active | Active | Active | Active | Non-toxic | – | –
CC(C)(C)OC(=O)Nc1ccc(C(=O)/C=C(\N)C(F)(F)F)cc1 | ≤ 50% | Non-toxic | Active | Active | – | Active | – | Non-toxic | – | –
N/C(=C\C(=O)c1cccc(Br)c1)C(F)(F)F | ≤ 50% | Non-toxic | Active | Active | Active | Active | – | Non-toxic | Active | –
CC/C(C(=O)c1ccc(Cl)cc1)=C(/N)C(F)(F)F | ≤ 50% | Non-toxic | Active | Active | – | Active | – | Non-toxic | – | –
N/C(=C\C(=O)c1ccc(O)cc1)C(F)(F)F | ≤ 50% | Non-toxic | Active | Active | Active | Active | – | Non-toxic | – | –
N#Cc1ccc(C(=O)/C=C(\N)C(F)(F)F)cc1 | ≤ 50% | Non-toxic | Active | Active | – | Active | – | Non-toxic | – | –
N/C(=C\C(=O)c1ccc(Cl)cc1)C(F)(F)F | ≤ 50% | Non-toxic | Active | Active | Active | Active | – | Non-toxic | Active | > 50%
N/C(=C\C(=O)c1ccc(Cl)cc1)C(F)(F)C(F)(F)F | ≤ 50% | Non-toxic | Active | Active | Active | Active | Active | Non-toxic | – | –
N/C(=C\C(=O)c1ccc(F)cc1)C(F)(F)F | ≤ 50% | Non-toxic | Active | Active | – | Active | – | Non-toxic | Active | –
N/C(=C\C(=O)c1ccc2ccccc2c1)C(F)(F)F | ≤ 50% | Non-toxic | Active | Active | – | Active | – | Non-toxic | – | –
